Laboratory results taken from ChEMBL document CHEMBL4342467, “Discovery of a Novel Dual-Target Inhibitor of ERK1 and ERK5 That Induces Regulated Cell Death to Overcome Compensatory Mechanism in Specific Tumor Types” (J Med Chem, 2020).
Active and inactive are the calls of the source. The rule behind the calls is not given here.

Columns and labels:
MKN-74 [1] = test: Induction of autophagy in human MKN74 cells assessed as increase in p62 degradation at 0.5 uM measured after 24 hrs in presence of autophagy inhibitor 3-methyladenine by Western blot analysis; type: functional, cell-based
Outline: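 MKN-74 cells given 0.5 μM for 24 h with or without 3-MA; LC3 and p62 immunoblotted.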

HL-60 [2] = test: Antitumor activity against human HL60 cells xenografted in BALB/c mouse assessed as reduction in tumor volume at 50 mg/kg, po administered once daily for 16 days measured every 3 days during compound dosing; type: functional, organism-based
Outline: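 Female nude mice bearing subcutaneous HL-60, MKN-74 or HeLa xenografts, 8 per group. Dosing was vehicle control or 50 mg/kg p.o. once daily for 16 days. Tumor volume followed over time, mean ± SEM.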

[3] = Effect on Ras/Raf/MEK/ERK signaling in human MKN74 cells assessed as change in p38 phosphorylation at Thr180/Tyr182 residue at 0.5 uM measured up to 24 hrs by Western blot analysis; type: cell-based
Outline: (§1)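 MKN-74 cells exposed to 0.5 μM for 0, 6, 12 and 24 h. Ras, Raf, p-MEK1/2, MEK1/2, p-JNK, JNK, p-p38 and p38 immunoblotted, with GAPDH as loading control.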

[4] = AUC (0 to t) in Sprague-Dawley rat at 1 mg/kg, iv by LC-MS analysis; type: ADME, organism-based; conditions: in vivo
Outline: (§2)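 Rats, two groups of 3; single i.v. dose 1 mg/kg or oral dose 10 mg/kg. Plasma concentration-time profiles used to derive T1/2, Tmax, Cmax, AUC0-t, AUC0-∞ and oral bioavailability. Data from triplicate testing, ± standard deviation.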

MKN-74 [5] = test: Induction of autophagy in human MKN74 cells transfected with GFP-mRFP-LC3 assessed as increase in LC3 puncta formation at 0.5 uM measured after 24 hrs by fluorescence microscopic analysis; type: functional, cell-based
Outline: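 MKN-74 cells transfected with GFP-mRFP-LC3 plasmid, treated 24 h at 0.5 μM. GFP-LC3 puncta imaged by fluorescence microscopy.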

[6] = molecular target: Mitogen-activated protein kinase 7 (Homo sapiens) (UniProt Q13164); test: Inhibition of ERK5 in human MKN74 cells harboring ERK1/2 siRNA assessed as reduction in ERK5 phosphorylation at 0.5 uM by immunofluorescence assay; type: cell-based
Chain of Mitogen-activated protein kinase 7 (Homo sapiens) (Q13164 2-816 limits assumed): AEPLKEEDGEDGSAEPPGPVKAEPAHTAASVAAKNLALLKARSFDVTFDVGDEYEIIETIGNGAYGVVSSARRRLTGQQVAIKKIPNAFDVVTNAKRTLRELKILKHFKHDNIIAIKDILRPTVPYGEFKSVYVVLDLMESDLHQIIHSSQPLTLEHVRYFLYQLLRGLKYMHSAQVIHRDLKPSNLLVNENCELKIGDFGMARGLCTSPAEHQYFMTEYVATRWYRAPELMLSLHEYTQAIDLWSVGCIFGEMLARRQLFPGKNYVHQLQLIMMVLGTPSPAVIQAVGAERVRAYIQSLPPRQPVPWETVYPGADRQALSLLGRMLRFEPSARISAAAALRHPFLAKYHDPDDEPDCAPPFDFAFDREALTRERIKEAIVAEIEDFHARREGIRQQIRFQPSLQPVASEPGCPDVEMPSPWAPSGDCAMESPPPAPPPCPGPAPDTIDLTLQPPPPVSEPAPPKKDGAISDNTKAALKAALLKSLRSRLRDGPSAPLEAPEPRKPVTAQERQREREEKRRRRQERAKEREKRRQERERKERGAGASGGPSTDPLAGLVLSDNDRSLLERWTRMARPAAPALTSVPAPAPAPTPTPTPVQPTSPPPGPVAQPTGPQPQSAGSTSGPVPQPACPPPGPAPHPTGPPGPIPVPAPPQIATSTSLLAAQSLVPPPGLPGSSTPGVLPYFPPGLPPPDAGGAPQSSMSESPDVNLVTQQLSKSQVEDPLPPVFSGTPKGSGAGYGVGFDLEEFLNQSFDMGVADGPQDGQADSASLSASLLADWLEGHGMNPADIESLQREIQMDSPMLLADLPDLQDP
Outline: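 ERK1/2-specific or negative-control siRNA was transfected into MKN-74 cells for the indicated times, followed by compound at 0.5 μM. p-ERK1/2 and p-ERK5 puncta were detected by immunocytochemistry.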

MKN-74 [7] = test: Induction of autophagy in human MKN74 cells harboring ATG5 siRNA assessed as increase in p62 degradation at 0.5 uM by Western blot analysis; type: functional, cell-based
Outline: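 MKN-74 cells transfected with ATG5 or negative-control siRNA for the indicated times, then 0.5 μM. ATG5, LC3 and p62 immunoblotted, with GAPDH loading control.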

[8] = Half life in Sprague-Dawley rat at 1 mg/kg, iv by LC-MS analysis; type: ADME, organism-based; conditions: in vivo; outline: as §2
[9] = Effect on Ras/Raf/MEK/ERK signaling in human MKN74 cells assessed as change in JNK expression at 0.5 uM measured up to 24 hrs by Western blot analysis; type: cell-based; outline: as §1
MKN-74 [10] = test: Antiproliferative activity against human MKN74 cells assessed as reduction in cell viability measured after 24 hrs; type: functional, cell-based; conditions: MKN-74, 24 h
[11] = molecular target: Mitogen-activated protein kinase; ERK1/ERK2 (Homo sapiens) (UniProt P27361+P28482); test: Inhibition of ERK1/2 phosphorylation in human MKN74 cells harboring ERK1/2 siRNA at 0.5 uM by immunofluorescence assay; type: cell-based
Chain of Mitogen-activated protein kinase; ERK1/ERK2 (Homo sapiens) (P27361 whole entry, looked up): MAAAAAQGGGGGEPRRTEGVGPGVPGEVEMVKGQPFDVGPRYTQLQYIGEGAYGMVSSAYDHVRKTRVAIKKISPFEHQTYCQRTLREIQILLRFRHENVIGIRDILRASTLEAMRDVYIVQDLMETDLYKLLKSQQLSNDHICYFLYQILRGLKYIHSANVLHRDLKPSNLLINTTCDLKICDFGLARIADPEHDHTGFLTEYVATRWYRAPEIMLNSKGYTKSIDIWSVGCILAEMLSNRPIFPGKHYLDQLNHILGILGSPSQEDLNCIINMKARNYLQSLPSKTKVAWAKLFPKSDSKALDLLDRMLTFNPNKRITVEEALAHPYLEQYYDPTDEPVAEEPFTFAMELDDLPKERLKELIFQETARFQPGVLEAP
Chain of Mitogen-activated protein kinase; ERK1/ERK2 (Homo sapiens) (P28482 whole entry, looked up): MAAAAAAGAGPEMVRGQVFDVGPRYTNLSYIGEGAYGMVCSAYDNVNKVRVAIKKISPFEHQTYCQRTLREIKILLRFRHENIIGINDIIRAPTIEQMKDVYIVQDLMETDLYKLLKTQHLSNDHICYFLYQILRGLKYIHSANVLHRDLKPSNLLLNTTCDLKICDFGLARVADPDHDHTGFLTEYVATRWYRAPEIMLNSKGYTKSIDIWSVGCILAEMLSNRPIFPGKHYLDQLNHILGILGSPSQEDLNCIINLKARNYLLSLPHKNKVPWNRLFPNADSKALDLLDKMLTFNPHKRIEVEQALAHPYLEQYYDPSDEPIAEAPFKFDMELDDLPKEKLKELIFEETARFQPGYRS
Outline: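 MKN-74 cells transfected with ERK1/2-specific or negative-control siRNA for the indicated times, then given 0.5 μM. p-ERK1/2 and p-ERK5 puncta detected by immunocytochemistry.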

HeLa = test: Antiproliferative activity against human HeLa cells assessed as reduction in cell viability measured after 24 hrs; type: functional, cell-based
[12] = Tmax in Sprague-Dawley rat at 1 mg/kg, iv by LC-MS analysis; type: ADME, organism-based; conditions: in vivo
Outline: (§3)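 Two groups of rats (3 per group) received a single dose, either 1 mg/kg i.v. or 10 mg/kg p.o. Plasma concentrations were followed to derive Tmax, Cmax, T1/2, AUC and F. Data are from triple testing (± standard deviation).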

[13] = AUC (0 to t) in Sprague-Dawley rat at 10 mg/kg, po by LC-MS analysis; type: ADME, organism-based; conditions: in vivo; outline: as §2
[14] = Effect on Ras/Raf/MEK/ERK signaling in human MKN74 cells assessed as change in JNK phosphorylation at Thr183/Tyr185 residue at 0.5 uM measured up to 24 hrs by Western blot analysis; type: cell-based; outline: as §1
[15] = molecular target: Mitogen-activated protein kinase 7 (Homo sapiens) (UniProt Q13164); test: Inhibition of ERK5 in human MKN74 cells assessed as reduction in ERK5 phosphorylation at T218/Y220 residue at 0.5 uM measured up to 24 hrs by Western blot analysis; type: cell-based
[16] = Cmax in Sprague-Dawley rat at 10 mg/kg, po by LC-MS analysis; type: ADME, organism-based; design: dose 10 mg/kg, route oral; conditions: in vivo; outline: as §2
[17] = molecular target: Mitogen-activated protein kinase 1 (Homo sapiens) (UniProt P28482); test: Inhibition of wild-type human full length ERK2 (M1 to S360 residues) expressed in bacterial expression system at 1 uM by Kinomescan method relative to control
Chain of Mitogen-activated protein kinase 1 (Homo sapiens) (P28482 whole entry, the tested form may be a part): as the sequence (P28482 whole entry, looked up) above
Outline: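 KINOMEscan binding assays over a 100-kinase panel, with test compound at 1 μM. Results are given as % inhibition.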

[18] = Oral bioavailability in Sprague-Dawley rat at 10 mg/kg by LC-MS analysis; type: ADME, organism-based; conditions: in vivo; outline: as §3
[19] = molecular target: Mitogen-activated protein kinase 7 (Homo sapiens) (UniProt Q13164); test: Inhibition of ERK5 in human MKN74 cells harboring ERK1/2 siRNA assessed as reduction in ERK5 phosphorylation at 0.5 uM by Western blot analysis; type: cell-based
Outline: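 MKN-74 cells were transfected with ERK1/2-specific siRNA or negative-control siRNA, then exposed to compound. ERK1/2, p-ERK1/2, ERK5 and p-ERK5 were read by immunoblotting, with GAPDH as loading control.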

HL-60 [20] = test: Antiproliferative activity against human HL60 cells assessed as reduction in cell viability measured after 24 hrs; type: functional, cell-based; conditions: HL-60, 24 h
[21] = Tmax in Sprague-Dawley rat at 10 mg/kg, po by LC-MS analysis; type: ADME, organism-based; conditions: in vivo; outline: as §3
[22] = AUC (0 to infinity) in Sprague-Dawley rat at 10 mg/kg, po by LC-MS analysis; type: ADME, organism-based; design: dose 10 mg/kg, route oral, time infinity; conditions: in vivo; outline: as §2
Mus musculus = test: In vivo inhibition of ERK1/2 in BALB/c mouse xenografted with human MKN74 cells assessed as reduction in phosphorylated ERK1/2 expression at 50 mg/kg, po administered once daily for 16 days measured post-last dose by immunohistochemical analysis; type: functional, organism-based
Outline: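 Tumors excised from control and 50 mg/kg p.o.-treated xenograft mice were immunostained for Ki-67, p-ERK1/2 and p-ERK5. Positive-cell percentage quantified and compared with control.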

[23] = molecular target: Mitogen-activated protein kinase 1 (Homo sapiens) (UniProt P28482); test: Inhibition of ERK2 (unknown origin) at 1 uM by Z'-Lyte assay relative to control
HL-60 [24] = test: Antitumor activity against human HL60 cells xenografted in BALB/c mouse assessed as reduction in tumor weight at 50 mg/kg, po administered once daily for 16 days measured post-last dose; type: functional, organism-based
Outline: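 Female nude mice bearing subcutaneous xenografts (8 per group) received vehicle or 50 mg/kg p.o. once daily for 16 days. Excised tumors weighed and compared with control group.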

## NC(=O)c1c(NC(=O)c2ccccc2Cl)sc2c1CCN(C(=S)Nc1ccccc1Cl)C2
MKN-74 [1]
  Activity: inactive
HL-60 [2]
  Activity: Active
[3]
  Activity: inactive
[4]
  AUC(0-t): 1840 ng·h/mL
MKN-74 [5]
  Activity: Active
[6]
  inhibition: Active
MKN-74 [7]
  Activity: inactive
[8]
  half-life: 57 min
[9]
  Activity: inactive
MKN-74 [10]
  IC50: 2550 nM
[11]
  inhibition: Active
HeLa
  IC50: > 50000 nM
[12]
  Tmax: 4.8 min
[13]
  AUC(0-t): 5080 ng·h/mL
[14]
  Activity: inactive
[15]
  inhibition: Active
[16]
  Cmax: 1560 ng/mL
[17]
  inhibition: 91%
[18]
  bioavailability: 27.6%
[19]
  inhibition: Active
HL-60 [20]
  IC50: 1260 nM
[21]
  Tmax: 45 min
[22]
  AUC(0-inf): 5180 ng·h/mL
Mus musculus
  inhibition: Active
[23]
  inhibition: 92.7%
HL-60 [24]
  Activity: Active
